Results as given in ChEMBL document CHEMBL1125815, “2-Phenyl-3H-imidazo[4,5-b]pyridine-3-acetamides as non-benzodiazepine anticonvulsants and anxiolytics” (J Med Chem, 1991).

Legend:
[1] = target: GABA-A receptor; anion channel; test: Displacement of [3H]flunitrazepam from GABA-A benzodiazepine receptor of rat cerebral cortex membrane; assay type: tissue-based
How it was run: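 Rat cerebral cortex P2+P3 membranes (fresh tissue, two freeze-thaw-wash cycles to remove endogenous GABA), 0.4 mg protein. Incubated with 1 nM [3H]flunitrazepam and six concentrations (1 × 10^-5 – 1 × 10^-10 M) for 30 min at 4 °C. Filtered on GF/b filters and counted. […] IC50 from log-logit regression, mean of replicates.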

Mus musculus [2] = species: Mus musculus; test: Anticonvulsant activity against pentylenetetrazole-induced clonic seizures in mice; assay type: functional; conditions: Mus musculus; read-out: ED50
How it was run: (§1)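 Female adult ICR mice, groups of eight, given test compound ip (100 mg/kg screen) in 0.5% aqueous methylcellulose or vehicle. Challenged 30 min later with pentyletetrazole 80 mg/kg sc and scored for clonic seizures.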

[3] = target: GABA-A receptor; anion channel; test: Displacement of [3H]-diazepam from GABA-A benzodiazepine receptor of rat cerebral cortex membrane; assay type: tissue-based
How it was run: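 Membranes skipped the freeze-thaw-wash cycles, so endogenous GABA was retained. Six concentrations (1 × 10^-5 – 1 × 10^-10 M), 30 min at 4 °C, glass-fiber filtration and scintillation counting. IC50 from log-logit regression.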

Mus musculus [4] = test: Compound was tested for anticonvulsant activity against pentylenetetrazole-induced clonic seizures in mice on intraperitoneal administration; assay type: functional; conditions: ip; how it was run: as §1
Mus musculus [5] = test: Anticonvulsant activity against picrotoxin-induced clonic seizures in mice at 3.2 mg/kg sc; assay type: functional; conditions: route subcutaneous
Mus musculus [6] = test: Compound was tested for anticonvulsant activity against bicuculline-induced clonic seizures in mice at 2.7 mg/kg sc; assay type: functional; conditions: route subcutaneous
Mus musculus [7] = species: Mus musculus; test: Compound was tested for anticonvulsant activity against maximal electroshock-induced […] seizures in mice at 50mA, 200 ms; assay type: functional
[8] = (§2) Neurotoxicity against mice in rotarod test; assay type: toxicity, organism-based; conditions: mouse, in vivo
How it was run: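 Mice in groups of five, dosed ip 30 min before being placed on a knurled 28 mm rod rotating at 6 rpm. Failure to stay on for 1 min was scored as neurotoxic. ED50 and confidence limits were obtained by probit analysis.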

Mus musculus [9] = species: Mus musculus; test: Potentiation of ethanol (EtOH) induced sleep time in mice; assay type: functional; conditions: read-out: MED
How it was run: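 Compound given orally; the minimal effective dose (mg/kg po) for potentiating ethanol-induced sleep time in mice was reported.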

Mus musculus [10] = species: Mus musculus; test: as §2; assay type: toxicity, organism-based; conditions: in vivo
How it was run: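 Groups of five randomly selected mice were dosed 30 min before being placed on a knurled 28-mm rod rotating at 6 rpm. Failure to stay on the rod for 1 min was scored as neurotoxic. ED50 (mg/kg ip) and confidence limits came from probit analysis.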

Rattus norvegicus [11] = species: Rattus norvegicus; test: Anxiolytic activity by vogel punished drinking test in rats; assay type: functional; conditions: read-out: MED
How it was run: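 Modified Vogel conflict test. Rats were water-deprived for 48 h with food available. A drinkometer delivered a 0.65 mA shock after every 20th lick during a 3-min session starting at the first shock. Total shocks were compared with vehicle-treated rats by Dunnett's t test. Minimal effective dose reported in mg/kg ip.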

Mus musculus [12] = species: Mus musculus; test: Anxiolytic activity by light/dark exploratory behavioral test in mice; assay type: functional
How it was run: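 Mice were dosed 30 min before testing, then placed individually in a two-compartment light/dark activity chamber and left undisturbed for 5 min. Time spent in each compartment was compared with vehicle-treated mice by Dunnett's t test. Minimal effective dose and sedative dose reported in mg/kg ip.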

Rattus norvegicus [13] = species: Rattus norvegicus; test: Ratio of IC50 values for [3H]-Ro- 15-1788 binding in absence and presence of added GABA (rat cerebral cortex); assay type: functional
How it was run: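 Rat cerebral cortex membranes. IC50 for displacement of [3H]Ro 15-1788 was measured without and with excess added GABA. The ratio of the two IC50 values served as the index of agonist efficacy.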

Mus musculus [14] = test: Compound was tested for anticonvulsant activity against pentylenetetrazole-induced clonic seizures in mice at 80 mg/kg sc; assay type: functional; conditions: route subcutaneous; how it was run: as §1

Structure (SMILES): CNC1=Nc2ccc(Cl)cc2C(c2ccccc2)=[N+]([O-])C1 [CHLORDIAZEPOXIDE]
- IC50 [1]: 0.71 µM
- ED50 (Mus musculus [2]): 1.9 mg/kg

Structure (SMILES): CCCN(C)C(=O)Cn1c(-c2ccc(Cl)cc2)nc2cccnc21
- IC50 [1]: 0.68 µM
- ED50 (Mus musculus [2]): 11.6 mg/kg

Structure (SMILES): CN(C)C(=O)Cn1c(-c2ccc(Cl)cc2)nc2cnccc21
- IC50 [1]: > 10 µM

Structure (SMILES): CCN(CC)C(=O)Cn1c(-c2ccc(Cl)cc2)nc2cccnc21
- IC50 [1]: 1.8 µM
- ED50 (Mus musculus [2]): 16 mg/kg

Structure (SMILES): CN(C)C(=O)Cn1c(-c2ccoc2)nc2cccnc21
- IC50 [1]: > 10 µM

Structure (SMILES): NC(=O)Cn1c(-c2ccccc2)nc2cccnc21
- IC50 [3]: > 10 µM

Structure (SMILES): CC(=O)N1CCN(C(=O)Cn2c(-c3ccc(Cl)cc3)nc3cccnc32)CC1
- IC50 [1]: 6.4 µM
- ED50 (Mus musculus [4]): 100 mg/kg

Structure (SMILES): CN(C)C(=O)Cn1c(-c2ccc(F)cc2)nc2cccnc21
- IC50 [1]: > 10 µM
- ED50 (Mus musculus [2]): 40.5 mg/kg

Structure (SMILES): CN(C)C(=O)Cn1c(-c2ccc(Cl)cc2)nc2ccc(Cl)nc21
- IC50 [1]: 0.46 µM
- ED50 (Mus musculus [2]): 1.1 mg/kg

Structure (SMILES): NC(=O)Cn1c(-c2ccc(Cl)cc2)nc2cccnc21
- IC50 [1]: 8 µM
- ED50 (Mus musculus [5]): 211 mg/kg
- ED50 (Mus musculus [2]): 4.1 mg/kg
- ED50 (Mus musculus [6]): 174 mg/kg
- ED50 (Mus musculus [7]): 329 mg/kg
- TD50 [8]: > 1000 mg/kg

Structure (SMILES): CN(C)C(=O)CCn1c(-c2ccc(Cl)cc2)nc2cccnc21
- IC50 [1]: 9.3 µM
- ED50 (Mus musculus [2]): 29.4 mg/kg

Structure (SMILES): CN1CCN(C(=O)Cn2c(-c3ccc(Cl)cc3)nc3cccnc32)CC1
- IC50 [1]: > 10 µM
- ED50 (Mus musculus [4]): 100 mg/kg

Structure (SMILES): O=C(Cn1c(-c2ccc(Cl)cc2)nc2cccnc21)N1CCCC1
- IC50 [1]: 2.7 µM
- ED50 (Mus musculus [2]): 17.9 mg/kg

Structure (SMILES): NC(=O)Cn1c(-c2ccc(F)cc2)nc2cccnc21
- IC50 [1]: > 10 µM

Structure (SMILES): CN(C)C(=O)Cn1c(-c2ccc(Cl)cc2)nc2c(Cl)ccnc21
- IC50 [1]: > 10 µM

Structure (SMILES): CN(C)C(=O)Cn1c(-c2ccc(Cl)cc2)nc2ccncc21
- IC50 [1]: > 10 µM

Structure (SMILES): O=C(Cn1c(-c2ccc(Cl)cc2)nc2cccnc21)Nc1ccncc1
- IC50 [1]: 0.47 µM

Structure (SMILES): Cc1ccc(-c2nc3cccnc3n2CC(N)=O)cc1
- IC50 [1]: 4.5 µM
- ED50 (Mus musculus [2]): 50.5 mg/kg

Structure (SMILES): CCOC(=O)CNC(=O)Cn1c(-c2ccc(Cl)cc2)nc2cccnc21
- IC50 [3]: 9.1 µM

Structure (SMILES): NC(=O)Cn1c(-c2cccc(Cl)c2)nc2cccnc21
- IC50 [3]: < 10 µM

Structure (SMILES): Cc1ccc(-c2nc3ccc(Cl)nc3n2CC(=O)N(C)C)cc1
- IC50 [1]: 0.15 µM
- minimal effective dose (Mus musculus [9]): 10 mg/kg
- ED50 (Mus musculus [2]): 2.7 mg/kg
- ED50 (Mus musculus [10]): 15.2 mg/kg
- minimal effective dose (Rattus norvegicus [11]): 1 mg/kg
- Sedative dose (Mus musculus [12]): 5.62 mg/kg
- minimal effective dose (Mus musculus [12]; read-out: MED): 0.1 mg/kg
- GABA shift (Rattus norvegicus [13]): 3.06

Structure (SMILES): COc1ccc(-c2nc3cccnc3n2CC(=O)N(C)C)cc1
- IC50 [1]: 8.5 µM
- ED50 (Mus musculus [2]): 39.5 mg/kg

Structure (SMILES): O=C(Cn1c(-c2ccc(Cl)cc2)nc2cccnc21)Nc1ccccc1
- IC50 [1]: > 10 µM

Structure (SMILES): CC(=O)Oc1ccc2nc(-c3ccc(Cl)cc3)n(CC(=O)N(C)C)c2n1
- IC50 [1]: > 10 µM
- ED50 (Mus musculus [2]): 100 mg/kg

Structure (SMILES): CN(C)C(=O)Cn1c(-c2ccccn2)nc2cccnc21
- IC50 [3]: 2.6 µM

Structure (SMILES): CCOC(=O)N1CCN(C(=O)Cn2c(-c3ccc(Cl)cc3)nc3cccnc32)CC1
- IC50 [1]: 5.1 µM

Structure (SMILES): CCCC(CCC)C(=O)O [VALPROIC ACID]
- ED50 (Mus musculus [7]): 272 mg/kg
- ED50 (Mus musculus [14]): 149 mg/kg

Structure (SMILES): CN(C)C(=O)Cn1c(-c2ccc(C(F)(F)F)cc2)nc2cccnc21
- ED50 (Mus musculus [2]): 3.2 mg/kg
- IC50 [3]: 3.7 µM

Structure (SMILES): C[C@@H](C(=O)N(C)C)n1c(-c2ccc(Cl)cc2)nc2cccnc21
- IC50 [1]: > 10 µM
- ED50 (Mus musculus [2]): 31.6 mg/kg

Structure (SMILES): NC(=O)Cn1c(-c2ccc(Br)cc2)nc2cccnc21
- IC50 [1]: > 10 µM
- ED50 (Mus musculus [2]): 17.8 mg/kg

Structure (SMILES): CN(C)C(=O)Cn1c(-c2ccc(Cl)cc2)nc2cc(Cl)cnc21
- IC50 [1]: > 10 µM
- ED50 (Mus musculus [2]): 56.2 mg/kg

Structure (SMILES): CCC1(C)CC(=O)NC1=O (stereo not drawn) [ETHOSUXIMIDE]
- ED50 (Mus musculus [7]): > 1000 mg/kg
- ED50 (Mus musculus [14]): 130 mg/kg

Structure (SMILES): CNC(=O)Cn1c(-c2ccc(Cl)cc2)nc2cccnc21
- IC50 [1]: 1.6 µM
- ED50 (Mus musculus [2]): 12.5 mg/kg

Structure (SMILES): CCCN(CCC)C(=O)Cn1c(-c2ccc(Cl)cc2)nc2ccccc21
- IC50 [1]: 2.7 µM

Structure (SMILES): CN(C)C(=O)Cn1c(-c2ccc(Cl)cc2)nc2cccnc21
- IC50 [1]: 3.6 µM
- ED50 (Mus musculus [4]): 4.1 mg/kg

Structure (SMILES): CC(C)N(C(=O)Cn1c(-c2ccc(Cl)cc2)nc2cccnc21)C(C)C
- IC50 [1]: > 10 µM
